Key:
[1] = molecular target: T1, Thyroxine 5-deiodinase (Homo sapiens) (UniProt P55073); assay: Inhibition of Human Placenta Inner-Ring Iodothyronine 5-deiodinase at the compound concentration of 5 mM
T1 sequence (whole entry): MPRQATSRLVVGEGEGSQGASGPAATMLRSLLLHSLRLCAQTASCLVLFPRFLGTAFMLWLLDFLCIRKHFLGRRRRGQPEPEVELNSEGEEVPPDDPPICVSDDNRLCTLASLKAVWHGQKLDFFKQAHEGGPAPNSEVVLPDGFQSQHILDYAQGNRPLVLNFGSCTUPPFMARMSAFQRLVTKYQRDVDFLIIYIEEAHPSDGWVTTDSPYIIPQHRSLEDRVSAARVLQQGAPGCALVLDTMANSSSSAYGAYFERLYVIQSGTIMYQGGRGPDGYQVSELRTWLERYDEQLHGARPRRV
Method in brief: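 Human placenta microsomal fraction (225 μg/tube) incubated 60 min at 37 °C with 290 pmol T4 in 0.1 M potassium phosphate–0.01 M EDTA, pH 7.4, with 0.25 mM DTT. Inhibitors at 5 mM, diluted from 30 mM stocks in 0.04 M NaOH. rT3 formed measured by radioimmunoassay. Inhibition relative to uninhibited control, quadruplicate incubations.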

[2] = molecular target: T1, Thyroxine 5-deiodinase (Homo sapiens); assay: Inhibition of Human placenta inner-ring Iodothyronine 5-deiodinase activity measured as rT3 production in presence of DTT concentrations of 12.5 mM
Method in brief: (§1)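 Placenta microsomes (225 μg/tube) incubated with 290 pmol T4 in 0.1 M potassium phosphate–0.01 M EDTA (pH 7.4), 60 min, 37 °C. DTT varied over 0.2–100 mM in place of 0.25 mM. Inhibitor present at 5 mM. rT3 production (pmol/tube) measured by radioimmunoassay and compared with control tubes without inhibitor. Quadruplicate incubations.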

[3] = molecular target: T1, Thyroxine 5-deiodinase (Homo sapiens); assay: Inhibition of Human placenta inner-ring Iodothyronine 5-deiodinase activity measured as rT3 production in presence of DTT concentrations of 0.2 mM; method in brief: as §1
[4] = molecular target: T1, Thyroxine 5-deiodinase (Homo sapiens); assay: Inhibition of Human placenta inner-ring Iodothyronine 5-deiodinase activity measured as rT3 production in presence of DTT concentrations of 1.56 mM; method in brief: as §1
[5] = molecular target: T1, Thyroxine 5-deiodinase (Homo sapiens); assay: Inhibition of Human placenta inner-ring Iodothyronine 5-deiodinase activity measured as rT3 production in presence of DTT concentrations of 100 mM; method in brief: as §1

Row | SMILES | inhibition [1] [%] | rT3 Production [2] [pmol/tube] | rT3 Production [3] [pmol/tube] | rT3 Production [4] [pmol/tube] | rT3 Production [5] [pmol/tube]
1 | CCc1ccc(Nc2cc(=O)[nH]c(=S)n2C)cc1 | 2 | – | – | – | –
2 | Cn1c(=S)[nH]c(N)c(Cc2ccccc2)c1=O | 79 | – | – | – | –
3 | CCCCc1ccc(Nc2cc(=O)n(C)c(=S)[nH]2)cc1 | 20 | – | – | – | –
4 | CCc1ccc(Nc2cc(=O)n(C)c(=S)[nH]2)cc1 | 0 | – | – | – | –
5 | CCCc1cc(=O)[nH]c(=S)[nH]1 | 29 | 43.3 | 2.6 | 13.3 | 104
6 | Nc1cc(O)nc(S)n1 | 16 | – | – | – | –

Continued, values first:

Row | inhibition [1] [%] | rT3 Production [2] [pmol/tube] | rT3 Production [3] [pmol/tube] | rT3 Production [4] [pmol/tube] | rT3 Production [5] [pmol/tube] | SMILES
7 | 31 | – | – | – | – | Oc1cc(Nc2ccccc2)nc(S)n1
8 | 96 | 2.5 | 0.2 | 0.8 | 4.1 | CCCCc1ccc(Nc2cc(O)nc(S)n2)cc1
9 | 85 | – | – | – | – | CCc1ccc(Nc2cc(O)nc(S)n2)cc1
